# Measured values as given in ChEMBL document CHEMBL4699587, “Pyridine-4(1H)-one Alkaloids from Waltheria indica as Antitrypanosomatid Agents” (J Nat Prod, 2020).
# Key:
# [1] = Selectivity index, ratio of IC50 for cytotoxicity against rat L6 cells to IC50 for growth inhibition of amastigote form of Trypanosoma cruzi Tulahuen C2C4 expressing LacZ infected in rat L6 cells; format: toxicity, cell-based; conditions: read-out: Ratio IC50
# Summary of the method: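 Selectivity index is calculated as the IC50 for cytotoxicity in uninfected rat skeletal L6 host cells divided by the IC50 against T. cruzi (Tulahuen C4) amastigotes. Both IC50 values are in µM.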
# Trypanosoma cruzi = test: Growth inhibition of amastigote form of Trypanosoma cruzi Tulahuen C2C4 expressing LacZ infected in rat L6 cells assessed as reduction in parasitic growth incubated for 96 hra by CPRG/Nonidet reagent based inverted microscopic analysis; format: functional, organism-based
# Summary of the method: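 Intracellular amastigotes of T. cruzi Tulahuen C4 strain were tested in vitro for growth inhibition. IC50 values are in µM, given as the mean of two independent assays or the mean of three independent assays ± SD.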
# L6 = test: Cytotoxicity against rat L6 cells assessed as reduction in cell viability after 70 hrs by resazurin dye based inverted microscopic analysis; conditions: L6, 70 h
SMILES,selectivity ratio [1],IC50 (Trypanosoma cruzi) [µM],IC50 (L6) [µM]
COc1c(C)[nH]c2c(c1=O)[C@@H](CCCCCc1ccccc1)CC[C@H]2OC,13.8,0.1,1.8
CCCCCCCC[C@H]1CC[C@@H](O)c2[nH]c(C)c(OC)c(=O)c21,4,6.5,26.2
COc1c(C)[nH]c(CCCCCCCCCc2ccccc2)cc1=O,> 13,2.1,> 29
COc1c(C)[nH]c2c(c1=O)[C@@H](CCCCCc1ccccc1)CCC2,5,1.3,6.5
COc1c(C)[nH]c2ccc3c(c2c1=O)[C@@H]1CC[C@H](O)[C@@]3(c2ccccc2)O1,> 1,> 20,> 22
COc1ccccc1[C@@]12CC[C@@H](OC1)c1c2ccc2[nH]c(C)c(OC)c(=O)c12,> 1,19,> 26
CCCCCCCCc1cccc2[nH]c(C)c(OC)c(=O)c12,1.5,10,15
COc1ccccc1[C@]12CC[C@H](O[C@@H]1OC)c1c2ccc2[nH]c(C)c(OC)c(=O)c12,> 1,18.7,> 24
COc1c(C)n(OC)c2c(c1=O)[C@@H](CCCC[C@H](O)c1ccccc1)CCC2,> 3.5,7.5,> 26
COc1c(C)[nH]c2c(OC)ccc(CCCCCc3ccccc3)c2c1=O,> 12.5,2.1,> 26
COc1c(CO)[nH]c2c(c1=O)[C@H](CCCCCc1ccccc1)CCC2,> 4,7,> 28
COc1cc(CCCCCc2ccccc2)c2c(=O)c(OC)c(C)[nH]c2c1OC,> 1.5,12.9,> 23
COc1ccc(OC)c([C@@]2(O)c3ccc4[nH]c(C)c(OC)c(=O)c4c3[C@@H]3CC[C@H]2O3)c1,> 1,14.7,> 25
COc1c(C)[nH]c2c(c1=O)[C@@H](CCCCCc1ccccc1)CCC2=O,24.5,0.5,12
COc1c(CO)[nH]c2ccc3c(c2c1=O)[C@@H]1CCC[C@@]3(c2ccccc2)O1,> 1.5,14.7,> 22
COc1cc(OC)cc(C2=CCCCc3c2ccc2[nH]c(C)c(OC)c(=O)c32)c1,> 1.5,13.1,> 25
CCCCCCCCCCCCc1cc(=O)c(OC)c(C)[nH]1,> 6,5,> 32
COc1c(CO)n(OC)c2c(c1=O)[C@H](CCCCCc1ccccc1)CCC2,> 6,3.9,> 26
COc1c(C)[nH]c2c(c1=O)[C@@H](CCCCCc1ccccc1)CC[C@H]2O,> 33,0.8,> 28
O=C(Cn1ccnc1[N+](=O)[O-])NCc1ccccc1 [BENZNIDAZOLE],> 119,2.9,> 345
